Source: PubChem (several laboratories)
MT stabilize HCS: microtubule stabilizers in HeLa cells, primary screen, imaging, high-content imaging; HeLa tubulin immunostaining HCS, 24 h; share of cells brighter than vehicle mean+2SD; AID 2205, 2009; 200,000 tested, 0.83% active; % tubulin-high responders, % at 10 µM;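 active = plate Z-score above 3 for both tubulin-high and condensed-nucleus cell shares, with cell loss under 80%, at 10 µM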;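 also: anti alpha tubulin signal scored within the nucleus-defined area of each cell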
BaF3 tox: parental Ba/F3 cell viability inhibition, counter-screen for JAK2V617F inhibitor project, murine pro-B, CellTiter-Glo luminescence | inhibition, % at 5.6 µM | 220,000 tested, 1.1% active | AID 1486, 2009 | CellTiter-Glo ATP luminescence;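 active = inhibition above a per-campaign cutoff, the mean inhibition of all tested compounds plus 3 SD, cut at about 27% in these data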
b-catenin transl: modulators of beta-catenin nuclear translocation, primary screen, imaging, HeLa cells, immunofluorescence, high-content; 190,000 tested, 0.3% active; nuclear translocation activity, % at 5 µM;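 active = nuclear translocation activity above 50% at 5 µM, with a well cell count of 50 or more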;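 also: per-cell ratio of nuclear to cytoplasmic median beta-catenin stain intensity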
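Signal – beta-catenin immunofluorescence imaging with DAPI · Test system – human HeLa cell line · Dosing – 5 µM primary single dose, 0.1% DMSO, 0.02–20 µM confirmation series · Measure – % activation, nuclear-to-cytoplasmic median beta-catenin signal ratio per cell · Incubation – 24 h compound exposure at 37°C, 5% CO2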
IEC-6 cytotox: cytotoxicity in IEC-6 intestinal epithelial cells, primary screen, cytotoxicity control for KLF5 inhibitor project, cell-based, luminescence. IEC-6 cytotoxicity, luminescence viability. inhibition, % at 5 µM. 290,000 tested, 0.78% active
Ba/F3 V617F tox: reduced viability of JAK2V617F-dependent Ba/F3 cells, primary screen, JAK2V617F inhibitor project, cell-based, Ba/F3 EpoR-JAK2V617F, luminescence; 220,000 tested, 1.1% active; AID 1446, 2008; inhibition, % at 5.6 µM; ATP luminescence;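 active = inhibition above the campaign mean plus 3 SD over all tested compounds, cut at about 24% in these data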;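 also: cytokine-independent growth of Ba/F3 cells driven by EpoR plus mutant JAK2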
APP transl inh: inhibitors of APP translation via 5'UTR reporter, primary screen, APP 5'UTR luciferase, SH-SY5Y cells; inhibition, % at 2 µM; 190,000 tested, 0.82% active; SH-SY5Y APP 5'UTR-luciferase reporter, luminescence; AID 1285, 2008;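 active = inhibition above a set limit, derived from the sample mean plus 3 SD, cut at about 45% in these data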
IEC-6 tox confirm: cytotoxic compounds in IEC-6 epithelial cells, confirmation, cytotoxicity control, cell-based, luminescence | inhibition, % at 5 µM | AID 1907, 2009 | 1,900 tested, 63% active | shares compounds with IEC-6 cytotox | IEC-6 rat intestinal epithelial viability
Each line names hits and unclear results; the compound was inactive in the other large screens (follow-up assays come after a bar, where shown). A selection: hits, their analogues and other compounds. The true share with any hit is near 2.2%. Rule as the data show it, unless noted: active = inhibition above about 22%; inactive = the rest.

CCOC(=O)c1snc(C(=O)NC2CCCCC2)c1N	none
Cc1ccc(N2CC(C(=O)NCCS(=O)(=O)N3CCN(c4ccccc4)CC3)CC2=O)cc1C (centres undefined)	none (no result: MT stabilize HCS, BaF3 tox, b-catenin transl, Ba/F3 V617F tox, APP transl inh)
CCOC(=O)C1CCCN(C(=O)c2ccc3nc(-c4cccc(OC)c4)oc3c2)C1 (centres undefined)	IEC-6 cytotox 30 (no result: MT stabilize HCS, BaF3 tox, b-catenin transl, Ba/F3 V617F tox, APP transl inh) | IEC-6 tox confirm inactive
Cc1cc(C)nc(/N=C(\N)Nc2cccc(OCc3ccccc3)c2)n1	none (no result: MT stabilize HCS, APP transl inh)
Cc1ccc(CN2CC(C(=O)NCCCSc3ccccc3)CC2=O)cc1 (centres undefined)	none (no result: MT stabilize HCS, BaF3 tox, b-catenin transl, Ba/F3 V617F tox, APP transl inh)
Cc1ccc(C(=O)C[n+]2ccc(Cc3ccccc3)cc2)cc1	none
CCNc1ccc(C(=O)OCC)cc1NC(=O)c1cccc(N(C)C)c1	MT stabilize HCS 38, BaF3 tox 77, IEC-6 cytotox 64, Ba/F3 V617F tox 82, APP transl inh 81 | IEC-6 tox confirm 58
CN(C)S(=O)(=O)c1ccc(Cl)c(C(=O)Nc2ccc(S(=O)(=O)N3CCOCC3)cc2)c1	none (no result: MT stabilize HCS, BaF3 tox, b-catenin transl, Ba/F3 V617F tox, APP transl inh)
CCOc1ccc(CNC(=O)C(=O)c2cn(CC(=O)N3CCOCC3)c3ccccc23)cc1OC	none (no result: MT stabilize HCS, BaF3 tox, b-catenin transl, Ba/F3 V617F tox, APP transl inh)
CCCCCN=Cc1c(C)[nH]n(-c2nc3ccccc3s2)c1=O	BaF3 tox 46, IEC-6 cytotox 45, Ba/F3 V617F tox 48 | IEC-6 tox confirm 51
O=c1[nH]c(/C=C2\C=Nc3ccccc32)c(O)n1Cc1ccccc1F	BaF3 tox 67, IEC-6 cytotox 41, Ba/F3 V617F tox 99, APP transl inh 63 | IEC-6 tox confirm 37
CCC1CCCCN1C(=O)c1cc(COc2ccc3ncccc3c2)on1 (centres undefined)	BaF3 tox 68, IEC-6 cytotox 23, Ba/F3 V617F tox 68 | IEC-6 tox confirm inactive
COC(=O)c1cn(C(=O)c2ccc(OC)cc2)c2ccccc12	IEC-6 cytotox 52 (no result: MT stabilize HCS, BaF3 tox, b-catenin transl, Ba/F3 V617F tox, APP transl inh) | IEC-6 tox confirm 34
CCc1cc2ccc(C)c(C)c2nc1SCC(=O)Nc1cc(C)on1	IEC-6 cytotox 35 (no result: MT stabilize HCS, BaF3 tox, b-catenin transl, Ba/F3 V617F tox, APP transl inh) | IEC-6 tox confirm 32
CCOC(=O)c1c(NC(=O)CN2C(=O)NC(C)(c3ccc(Cl)cc3)C2=O)sc(C(=O)NC)c1C (centres undefined)	none
Cc1cccc(Nc2ncnc3ccc(Br)cc23)c1	IEC-6 cytotox 42 | IEC-6 tox confirm 42
O=S(=O)(c1ccc(Cl)s1)N1CCN(Cc2ccccc2)CC1	none
CCOc1ccc(N2C(=O)CC(NNc3nc4ccccc4s3)C2=O)cc1 (centres undefined)	none (no result: MT stabilize HCS, APP transl inh)
Cc1ccc(/C=C/c2ccc(N(C)C)cc2)[n+](C)c1	IEC-6 cytotox 32 (no result: MT stabilize HCS, BaF3 tox, b-catenin transl, Ba/F3 V617F tox, APP transl inh) | IEC-6 tox confirm 26
Cn1ccsc1=NC(=O)c1ccc([N+](=O)[O-])o1	IEC-6 cytotox 67 (no result: MT stabilize HCS, BaF3 tox, b-catenin transl, Ba/F3 V617F tox, APP transl inh) | IEC-6 tox confirm inactive
CCOC(=O)c1csc(N)n1	none
CCN1/C(=C\c2ccc3cc(C)ccc3[n+]2CC)Sc2cc(C)c(C)cc21	BaF3 tox 71, IEC-6 cytotox 37, Ba/F3 V617F tox 100 | IEC-6 tox confirm 28
O=C(c1ccccc1)n1c(=O)c(F)cn(COCCBr)c1=O	none (no result: MT stabilize HCS, BaF3 tox, b-catenin transl, Ba/F3 V617F tox, APP transl inh)
CC[n+]1c(/C=C/c2ccc(N(C)C)cc2)ccc2ccccc21	BaF3 tox 95, IEC-6 cytotox 48, Ba/F3 V617F tox 101 | IEC-6 tox confirm 76
c1ccc(-c2nnc3n2CCCC3)cc1	none
CN1/C(=C\C=C(/C#N)C(=O)Nc2ccccc2F)C(C)(C)c2ccccc21	none
COc1ccc(S(=O)(=O)N2CCCc3ccccc32)cc1[N+](=O)[O-]	IEC-6 cytotox 59 (no result: MT stabilize HCS, BaF3 tox, b-catenin transl, Ba/F3 V617F tox, APP transl inh) | IEC-6 tox confirm 44
CCOC(=O)c1[nH]c(C)c(C(=O)c2cc(F)ccc2F)c1C	BaF3 tox 78, b-catenin transl 55, IEC-6 cytotox 88, Ba/F3 V617F tox 63, APP transl inh 95 | IEC-6 tox confirm 65
COc1cccc(C(C(=O)NC2CCCCC2)N(C(=O)c2csnn2)C2CC2)c1 (centres undefined)	none (no result: MT stabilize HCS, BaF3 tox, b-catenin transl, Ba/F3 V617F tox, APP transl inh)
CC(=O)c1c(C)[nH]c(C(=O)N2CCc3ccccc32)c1C	none
COc1ccc(C(=O)Nc2ccccc2C(=O)O)cc1Cl	none
CC(=O)c1ccc(C(=O)N2CCc3c([nH]c4ccccc34)C2c2cccc(C)n2)s1 (centres undefined)	none (no result: MT stabilize HCS, APP transl inh)
